# Bioassay records: PubChem BioAssay, Broad Institute
# SR-BI DiI inh = mouse SR-BI HDL lipid transfer inhibition; 0.96% of 320,000 active; Q61009; inhibition, % at 12.5 µM; ldlA[mSR-BI] CHO cells, DiI-HDL uptake fluorescence, 3 h;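 active = mean replicate inhibition of at least 70% and a set share of replicates each scoring 70 or more; inconclusive = meets just one of the two criteria; inactive = fails both criteria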;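 also: 0% = median of neutral control wells and 100% = median of positive control wells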
# Target sequence (Q61009 whole entry, looked up): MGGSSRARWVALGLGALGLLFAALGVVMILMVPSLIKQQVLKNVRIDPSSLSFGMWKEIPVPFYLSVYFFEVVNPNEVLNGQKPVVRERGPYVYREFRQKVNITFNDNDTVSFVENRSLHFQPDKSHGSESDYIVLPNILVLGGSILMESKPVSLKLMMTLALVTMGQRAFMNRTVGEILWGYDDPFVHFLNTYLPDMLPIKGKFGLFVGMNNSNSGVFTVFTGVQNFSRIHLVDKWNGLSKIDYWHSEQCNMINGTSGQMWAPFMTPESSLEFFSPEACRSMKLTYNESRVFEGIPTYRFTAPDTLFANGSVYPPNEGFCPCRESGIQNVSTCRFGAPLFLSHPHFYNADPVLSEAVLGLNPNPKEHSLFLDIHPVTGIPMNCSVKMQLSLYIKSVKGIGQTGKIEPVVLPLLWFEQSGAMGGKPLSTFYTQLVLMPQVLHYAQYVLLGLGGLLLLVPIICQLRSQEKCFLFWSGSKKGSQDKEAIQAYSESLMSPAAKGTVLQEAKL
# CAL PDZ FP-1 = inhibitors of human CAL PDZ peptide binding; AID 602252; inhibition, % at 24.9 µM; Q9HD26; 0.92% of 300,000 active; purified CAL PDZ, TMR-peptide fluorescence polarization, 1 h;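 active = mean inhibition of at least 30% with at least half of replicates also reaching 30%; inconclusive = no clear call, values can overlap the other calls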;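 also: 0% = DMSO neutral control and 100% = excess unlabeled competitor peptide PRC23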
# CAL PDZ FP-2 = inhibitors of human CAL PDZ peptide binding; Q9HD26; purified CAL PDZ, TMR-peptide fluorescence polarization, 1 h; inhibition, % at 20 µM; 0.02% of 330,000 active; AID 504414;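 active = highest replicate inhibition of at least 40%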;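 also: plate controls were DMSO neutral control wells for no effect and unlabeled competitor peptide control wells for full effect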
#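 material = purified tagged CAL PDZ domain construct (CerCALP) | buffer or medium = sodium phosphate/NaCl buffer pH 7.4 with TCEP, IgG, Thesit | reagent = TMR-labelled reporter peptide T*-PRC34 bound in PDZ groove | incubation = 1 h room-temperature incubation prior to read | measured by = fluorescence polarization (mP) | evaluation = percent inhibition from loss of millipolarization | control set = unlabelled peptide and DMSO controls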
# dFosB act = activators of mouse delta FosB homodimer; P13346; purified delta FosB, TAMRA-CDK5 oligo fluorescence polarization; percent of positive-control signal above neutral wells; activation, % at 25 µM; 0.99% of 340,000 active;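 active = mean activation above about 17%, with every replicate also reaching it, limit read from the data, passing the limit was not always enough; inconclusive = only one of the two conditions met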
# SR-BI uptake up = enhances SR-BI lipid uptake from DiI-HDL; AID 504775; activation, % at 12.5 µM; CHO ldlA[mSR-BI] cells, DiI-HDL uptake fluorescence, 3 h; 100 = double the neutral-control signal; 0.096% of 320,000 active;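 active = mean replicate activation of at least 60% and every replicate at or above 60%; inconclusive = mean or all-replicate condition met, but not both; inactive = mean below 60% and not all replicates reaching 60%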;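 also: 0% = median plate neutral-control signal and 100% = twice that signal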
#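 Assay system: LDL receptor-deficient CHO ldlA cells overexpressing murine SR-BI / Medium: BSA-supplemented, HEPES-buffered Ham's F12, pH 7.4 / Probe or stimulus: DiI-labelled HDL at 10 µg/mL final / Timing: compound with DiI-HDL co-incubation, 3 h at 37 °C / Technique: bottom-read cell fluorescence after medium removal, ex 550/em 595 nm / Measure: HDL uptake via cellular fluorescence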
# * marks the source's active call; other numbers are inactive results; i = inactive; ? = inconclusive; . = not tested or not shown. In the library only some 2.8% were active in any assay of this set; here they are far more common.
SMILES,SR-BI DiI inh,CAL PDZ FP-1,CAL PDZ FP-2,dFosB act,SR-BI uptake up
O=C1CCC(c2ccccc2)(C2CCN(Cc3ccccc3)CC2)C(=O)N1 (stereo not drawn),-13,-3,0,5,13
COc1ccc(-c2oc(NC(=O)c3ccc(C)cc3)c(C#N)c2-c2ccc(OC)cc2)cc1,45,.,0,-9,-45
CCc1ccc(NC(=O)NCC2CCN(Cc3cccc(Cl)c3)CC2)cc1,2,0,0,-4,-2
C/C(=N\NC(=O)c1cc(C)nc2ccccc12)c1ccc([N+](=O)[O-])cc1,28,-23,-11,4,-28
CCN(CC(=O)Nc1c(F)cccc1F)C(=O)CC1CCCCC1,6,1,-2,-5,.
Cc1ccc(S(=O)(=O)NCCNc2ccc(Br)c(C)c2)cc1,4,39*,0,-6,-4
O=C(Cn1cnc2sc3c(c2c1=O)CCCC3)NCC(=O)Nc1c(F)cc(F)cc1Br,-11,-1,0,69*,11
CCOc1ccc(C2(C)NC(=O)N(CCN(C)C)C2=O)cc1 (stereo not drawn),-2,-6,0,-4,2
COc1ccc(/C=N/NC(=O)C(=O)Nc2ccccn2)cc1OC,3,-1,-1,4,-3
CCn1c(C)c(/C=N/Nc2nc3ccccc3s2)c2ccccc21,112*,-7,.,0,-112
CCN(C(=O)c1cc(S(=O)(=O)N2CCCCC2)c[nH]1)c1ccc(OC)cc1,-23,.,0,-10,23
C=CCCC(=O)Nc1nc(C)c(-c2csc(Nc3ccccc3OC)n2)s1,71*,-4,-1,-15,-71
COc1cc(/C=N/NC(=O)c2cnn3c(C)cc(-c4ccccc4)nc23)ccc1O,77*,-5,0,-10,-77
CCN1CCN(c2ccc(S(=O)(=O)N3CCCCC3)cc2NC(=O)c2cccc(C(F)(F)F)c2)CC1,-56,.,0,21*,56
CC[C@]12c3[nH]c4cc(CCC(=O)N(C)C)ccc4c3CCN1C(=O)[C@@H](CC(=O)NC(C)(C)C)C[C@@H]2C(=O)N1CCN(C(=O)C2CC2)CC1,-14,-2,0,2,14
CN(C(=O)CSc1nc2sc3c(c2c(=O)n1C)CCC3)C1CCS(=O)(=O)C1 (stereo not drawn),10,-6,0,0,-10
O=C(COc1cccc2cccnc12)N/N=C/c1ccc(O)cc1,4,12,-3,19*,-4
CCOC(=O)N1CCN(S(=O)(=O)N2CCCC(C(=O)NC(C)c3ccccc3)C2)CC1 (stereo not drawn),-17,3,-2,-7,17
COc1ccc(/C=C2/Sc3ccc(C(=O)NCCN4CCCCCC4)cc3NC2=O)cc1,39,-4,-1,82*,-39
CC(C)C(=O)Nc1cccc(NC(=S)NC(=O)c2ccc3c(c2)OCO3)c1,31,0,-3,2,-31
COC(=O)C1=C(C)NC(C)=C(C(=O)OC)C1c1ccco1,-10,91*,-2,0,10
C=CCNc1nc(Nc2ccc([N+](=O)[O-])cc2)nc(OC)n1,10,0,-3,9,-10
Cc1cc(-c2ccccc2)nc(N/N=C/c2ccc(O)cc2)n1,79*,.,1,-10,-79
O=C(NCc1ccc(Cl)cc1)c1ccc(CNc2c(N3CCOCC3)c(=O)c2=O)cc1,5,69*,-1,-2,-5
CC(=O)Nc1cccc(NC(=O)CSc2nc(C3CC3)nc3ccccc23)c1,24,-7,-6,15,-24
SMILES,SR-BI DiI inh,CAL PDZ FP-1,CAL PDZ FP-2,dFosB act,SR-BI uptake up
O=C(Cn1nc(C(=O)O)c2ccccc2c1=O)Nc1ccc(Br)cc1,.,-1,-2,5,.
CC(=O)c1sc(NC(=O)c2cc(-c3ccccc3)nn2-c2ccccc2)nc1C,80*,-2,-5,-4,-80
COc1ccc(-c2[nH]ncc2CN(Cc2nccn2C)C(C)C)c(F)c1,-18,-3,-2,-10,18
O=C(/C=C1\NC2(CCCC2)Cc2ccccc21)C(=O)N/N=C/c1ccccc1O,114*,-8,0,1,-114
O=C(O)CN(c1ccccc1[N+](=O)[O-])S(=O)(=O)c1ccccc1,-30,-2,.,-1,30
CCOCCn1c(=O)c2c(nc3n2CCN3c2ccc(C)cc2)n(C)c1=O,22,77*,0,5,-22
CCC(=O)N(CC)c1nc(-c2ccc(OC)cc2)cs1,87*,.,0,-7,-87
CC(C)c1csc(CN2CCC(N3CCC(C(=O)NCC4CCCO4)CC3)CC2)n1 (stereo not drawn),-2,39*,0,0,2
Cc1ccc(S(=O)(=O)N2CCN(C(=O)c3ccc([N+](=O)[O-])cc3)C2)cc1,-1,-3,-1,-1,1
CC(=O)Cc1nsc(NC(=O)c2ccc(-c3cccc(Cl)c3)o2)n1,13,-3,0,-19,-13
Cc1ccc(/C=N/Nc2ccnc3cc(Cl)ccc23)c(C)c1,17,7,-1,49*,-17
CCn1c(SCC(=O)N2CCCC2=O)nnc1-c1cccs1,-96,-4,-2,-1,96*
CCOc1ccc(N2CC(NS(=O)(=O)c3cccnc3)CC2=O)cc1 (stereo not drawn),1,-3,-5,2,-1
Cc1cccc2nc(-c3ccco3)oc(=O)c12,-6,-7,0,-7,6
COc1ccc(-n2nc(C(=O)Nc3ccc4c(c3)OCO4)c3c4ccccc4n(C)c3c2=O)cc1,4,-1,-2,6,-4
CCOc1ccc(/C=C/C(=O)N(CC)CC(=O)Nc2ccc3c(c2)OCCO3)cc1OCC,74*,-1,-3,-13,-74
Oc1ccccc1C=NNC(=S)NN=Cc1ccccc1O,133*,-8,5,8,-133
COc1ccc(C)cc1Nc1nc(N)c2cc(OC)c(OC)cc2n1,-37,-3,0,48*,37
COc1cccc(-c2nc(CS(=O)(=O)CC(=O)N3CCN(C4CCCCC4)CC3)c(C)o2)c1,75*,-4,-1,-11,-75
NNC(=O)c1ccc(N2CCc3ccccc32)c([N+](=O)[O-])c1,79*,2,0,0,-79
O=C(N/N=C1/CC2C=CCC12)c1cccs1 (stereo not drawn),-4,42*,-1,4,4
COc1ccc(-c2cc(OC)c3ccccc3n2)cc1,35,-10,-2,-23,-35
